Experimental data as given in ChEMBL document CHEMBL4765243, “Discovery of Novel Bromophenol-Thiosemicarbazone Hybrids as Potent Selective Inhibitors of Poly(ADP-ribose) Polymerase-1 (PARP-1) for Use in Cancer” (J Med Chem, 2019).

Tests used:
[1] = test system: SK-OV-3; assay: Antiproliferative activity against human SK-OV-3 cells assessed as cell growth inhibition at 20 uM incubated for 48 hrs by MTT assay relative to control; assay type: functional
[2] = test system: Bel-7402; assay: Antiproliferative activity against human Bel-7402 cells assessed as cell growth inhibition at 20 uM incubated for 48 hrs by MTT assay relative to control; assay type: functional
[3] = test system: HepG2; assay: Antiproliferative activity against human HepG2 cells assessed as cell growth inhibition at 20 uM incubated for 48 hrs by MTT assay relative to control; assay type: functional
[4] = test system: Caco-2; assay: Antiproliferative activity against human Caco-2 cells assessed as cell growth inhibition at 20 uM incubated for 48 hrs by MTT assay relative to control; assay type: functional
[5] = Cytotoxicity against human HL7702 cells assessed as cell growth inhibition at 20 uM incubated for 48 hrs by MTT assay relative to control; assay type: cell-based; conditions: HL7702 (L02) cells
[6] = test system: SK-OV-3; assay: Antiproliferative activity against human SK-OV-3 cells assessed as cell growth inhibition incubated for 48 hrs by MTT assay; assay type: functional, cell-based; conditions: SK-OV-3, 48 h
How it was run: (§1)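 Cells seeded in 96-well plates and exposed to compounds for 48 h; viability read by MTT. Each experiment repeated three times. SK-OV-3 grown in McCOY's 5A, Bel-7402 and HL-7702 in RPMI-1640, HepG2 in DMEM, Caco-2 in MEM.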

[7] = test system: Bel-7402; assay: Antiproliferative activity against human Bel-7402 cells assessed as cell growth inhibition incubated for 48 hrs by MTT assay; assay type: functional, cell-based; conditions: Bel-7402, 48 h; how it was run: as §1
[8] = test system: HepG2; assay: Antiproliferative activity against human HepG2 cells assessed as cell growth inhibition incubated for 48 hrs by MTT assay; assay type: functional, cell-based; conditions: HepG2, 48 h; how it was run: as §1
[9] = test system: Caco-2; assay: Antiproliferative activity against human Caco-2 cells assessed as cell growth inhibition incubated for 48 hrs by MTT assay; assay type: functional, cell-based; conditions: Caco-2, 48 h; how it was run: as §1
[10] = test system: L02; assay: Cytotoxicity against human HL7702 cells assessed as cell growth inhibition incubated for 48 hrs by MTT assay; assay type: cell-based; conditions: L02, 48 h; how it was run: as §1
[11] = biological target: T1, Poly [ADP-ribose] polymerase 1 (Homo sapiens, UniProt P09874); conditions: dose 100.0 nM, time 30.0 min
[12] = biological target: T1, Poly [ADP-ribose] polymerase 1; assay: Inhibition of human recombinant GST-tagged PARP-1 expressed in Escherichia coli assessed as reduction in NAD+-dependent ADP ribosylation incubated for 30 mins in presence and NAD by resazurin dye based fluorescence analysis
[13] = biological target: Poly [ADP-ribose] polymerase 2 (Homo sapiens, UniProt Q9UGN5); assay: Inhibition of human recombinant N-terminal GST-tagged PARP-2 expressed in Baculovirus infected Sf9 cells assessed as reduction in NAD+-dependent ADP ribosylation using histone mixture (H2A and H2B) as substrate in presence of activated DNA incubated for 30 mins by chemiluminescence assay
[14] = Selectivity index, ratio of IC50 for inhibition of human recombinant N-terminal GST-tagged PARP-2 to IC50 for inhibition of human recombinant GST-tagged PARP-1
[15] = Toxicity in Balb/c nude mouse xenografted with human SKOV3 cells assessed as change in body weight at 25 mg/kg, po for 21 days and measured every third day; assay type: organism-based; conditions: in vivo, 504 h, time 21 day
How it was run: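 Female BALB/c nu/nu mice, 6-8 weeks old, kept under SPF conditions. Each received 5×10^6 SK-OV-3 cells s.c. At 80–120 mm3 tumour volume, mice were split into four groups (n=6). […] Caliper measurement every three days; volume = X × (Y2/2).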

T1 sequence (P09874 whole entry): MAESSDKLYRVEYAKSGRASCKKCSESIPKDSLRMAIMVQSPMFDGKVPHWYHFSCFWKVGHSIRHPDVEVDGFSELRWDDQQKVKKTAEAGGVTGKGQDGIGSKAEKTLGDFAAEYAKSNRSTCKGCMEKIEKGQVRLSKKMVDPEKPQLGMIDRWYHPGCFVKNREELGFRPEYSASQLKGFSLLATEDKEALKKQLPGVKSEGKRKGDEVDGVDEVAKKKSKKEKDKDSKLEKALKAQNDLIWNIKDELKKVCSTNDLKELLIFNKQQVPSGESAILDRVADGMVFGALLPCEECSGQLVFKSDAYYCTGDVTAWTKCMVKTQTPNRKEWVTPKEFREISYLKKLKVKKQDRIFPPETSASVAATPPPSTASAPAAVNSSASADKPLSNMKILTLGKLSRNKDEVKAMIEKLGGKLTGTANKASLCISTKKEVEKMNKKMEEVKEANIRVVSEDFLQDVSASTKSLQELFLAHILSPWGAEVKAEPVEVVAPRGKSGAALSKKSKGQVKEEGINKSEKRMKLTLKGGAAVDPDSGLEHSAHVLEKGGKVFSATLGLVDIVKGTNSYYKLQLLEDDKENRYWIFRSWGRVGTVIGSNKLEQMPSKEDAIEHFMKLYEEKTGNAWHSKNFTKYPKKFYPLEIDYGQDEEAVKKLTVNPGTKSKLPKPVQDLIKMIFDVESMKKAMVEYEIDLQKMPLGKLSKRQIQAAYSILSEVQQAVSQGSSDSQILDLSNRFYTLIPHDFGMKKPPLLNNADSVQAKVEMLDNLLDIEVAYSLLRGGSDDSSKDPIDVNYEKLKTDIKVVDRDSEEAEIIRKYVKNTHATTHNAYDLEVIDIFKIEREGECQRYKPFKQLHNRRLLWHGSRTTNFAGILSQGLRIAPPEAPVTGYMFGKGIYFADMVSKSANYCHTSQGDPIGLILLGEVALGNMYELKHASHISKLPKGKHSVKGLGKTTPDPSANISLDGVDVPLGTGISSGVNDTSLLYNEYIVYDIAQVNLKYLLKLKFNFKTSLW
Chain of Poly [ADP-ribose] polymerase 2 (Q9UGN5 whole entry): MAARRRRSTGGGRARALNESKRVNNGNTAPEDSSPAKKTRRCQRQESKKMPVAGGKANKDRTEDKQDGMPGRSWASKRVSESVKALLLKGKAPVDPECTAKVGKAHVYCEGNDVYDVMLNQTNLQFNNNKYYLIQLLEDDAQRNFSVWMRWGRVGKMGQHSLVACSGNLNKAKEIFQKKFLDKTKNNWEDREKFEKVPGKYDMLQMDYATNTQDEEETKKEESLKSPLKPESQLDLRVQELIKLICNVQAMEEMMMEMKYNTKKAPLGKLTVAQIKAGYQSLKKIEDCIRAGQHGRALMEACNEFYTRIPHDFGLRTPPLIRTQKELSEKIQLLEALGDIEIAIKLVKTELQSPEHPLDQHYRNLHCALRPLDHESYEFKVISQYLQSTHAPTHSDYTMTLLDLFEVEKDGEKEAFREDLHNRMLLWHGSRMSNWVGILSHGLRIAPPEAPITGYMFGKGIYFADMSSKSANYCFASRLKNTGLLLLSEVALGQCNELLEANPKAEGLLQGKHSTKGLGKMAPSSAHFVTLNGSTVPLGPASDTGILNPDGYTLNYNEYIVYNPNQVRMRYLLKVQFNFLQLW

| SMILES | inhibition at 20 µM [1] [%] | inhibition at 20 µM [2] [%] | inhibition at 20 µM [3] [%] | inhibition at 20 µM [4] [%] | inhibition at 48 h, 20 µM [5] [%] | IC50 [6] [µM] | IC50 [7] [µM] | IC50 [8] [µM] | IC50 [9] [µM] | IC50 [10] [µM] | inhibition [11] [%] | IC50 [12] [µM] | IC50 [13] [µM] | Ratio IC50 [14] | Activity [15] |
| --- | --- | --- | --- | --- | --- | --- | --- | --- | --- | --- | --- | --- | --- | --- | --- |
| NC(=S)N/N=C/c1cc(O)c(O)c(Br)c1Br | 60.7 | 69.3 | 65.8 | 53.6 | 82.9 | 19.2 | 19.6 | 16 | 16.4 | 13.5 | 37.1 |  |  |  |  |
| COc1cc(/C=N/NC(=S)Nc2ccc(Cl)cc2)c(Br)c(Br)c1OC | 81.2 | 51.5 | 62.7 | 44.8 | 85.5 | 15.3 | 13.9 | 13.4 | 10.1 | 3.5 | 38.2 |  |  |  |  |
| Oc1cc(/C=N/NC(=S)Nc2ccccc2)cc(Br)c1O | 76.2 | 63.5 | 67.9 | 72 | 86.4 | 14 | 13.1 | 9.29 | 22.7 | 13.4 | 28 |  |  |  |  |
| CCOC(=O)c1ccc(NC(=S)N/N=C/c2cc(Br)c(OC)c(OC)c2)cc1 | 60.4 | 39.4 | 59.3 | 55.5 | 84 | 13.7 | 9.87 | 8.55 | 13.7 | 8.8 | 43.7 |  |  |  |  |
| COc1cc(/C=N/NC(=S)Nc2ccccc2)c(Br)c(Br)c1OC | 90.4 | 50.3 | 54.6 | 14.2 | 86.4 | 9.25 | 30.2 | 25.7 | 9.97 | 22.6 | 43.8 |  |  |  |  |
| CCOC(=O)c1ccc(NC(=S)N/N=C/c2cc(OC)c(OC)c(Br)c2Br)cc1 | 70 | 71.9 | 73 | 76.5 | 97.7 | 15.6 | 6.89 | 10.5 | 11.3 | 9.96 | 72.2 | 0.0583 | > 1 | > 17.2 |  |
| COc1cc(/C=N/NC(N)=S)c(Br)c(Br)c1O | 28 | 44.8 | 50.8 | 24.9 | < 0 |  |  |  |  |  | 61 | 0.254 | > 1 | > 3.94 |  |
| O=C(c1cc(Cc2n[nH]c(=O)c3ccccc23)ccc1F)N1CCN(C(=O)C2CC2)CC1 [OLAPARIB] |  |  |  |  |  | 3.15 | 35.5 | 42.4 | 65.5 | 25.8 |  |  |  |  | Non-Toxic |
| COc1cc(/C=N/NC(=S)NCCCN2CCOCC2)cc(Br)c1OC | 37.7 | 39.4 | 35.2 | 36.9 | 24.7 |  |  |  |  |  | 33 |  |  |  |  |
| Oc1ccc(/C=N/NC(=S)Nc2ccccc2)cc1O | < 0 | 38.8 | < 0 | 78.2 | 76.4 |  |  |  |  |  | 40.7 |  |  |  |  |
| NC(=S)N/N=C/c1cc(O)c(O)c(Br)c1 | < 0 | < 0 | < 0 | 47.9 | 54.8 |  |  |  |  |  | 30.2 |  |  |  |  |
| COc1cc(/C=N/NC(=S)NCCCN2CCOCC2)c(Br)c(Br)c1OC | 71.5 | 89.7 | 40.2 | 45.9 | 51 | 18.2 | 24 | 26.3 | 15.9 | 28.9 | 51.5 | 0.186 | > 1 | > 5.37 |  |
| COc1cc(/C=N/NC(=S)Nc2cccc(C(F)(F)F)c2)cc(Br)c1OC | 63.3 | 26 | 36.4 | 21 | 58.6 |  |  |  |  |  | 38.3 |  |  |  |  |
| CNC(=S)N/N=C/c1cc(OC)c(OC)c(Br)c1Br | 18.3 | 3.9 | 38.9 | < 0 | 63.4 |  |  |  |  |  | 32.2 |  |  |  |  |
| Oc1cc(/C=N/NC(=S)Nc2ccccc2)c(Br)c(Br)c1O | 54.6 | 73.1 | 72.9 | 76.4 | 94.5 | 5.12 | 12.3 | 7.08 | 9.34 | 5.65 | 45.9 |  |  |  |  |
| COc1cc(/C=N/NC(=S)Nc2ccc(F)cc2)cc(Br)c1OC | 42.4 | 48.2 | 32.3 | 49.1 | 68.6 |  |  |  |  |  | 38.1 |  |  |  |  |
| COc1cc(/C=N/NC(=S)Nc2ccccc2)ccc1O | 45.3 | 41 | 58.4 | 75.1 | 9.28 |  |  |  |  |  | 20.6 |  |  |  |  |
